For assay [1], the species on record is Rattus norvegicus. The experiment in a line: In vitro FSH-release potency of compound was measured in rat hemipituitaries by taking LH-RH as standard. The format is functional. The method in brief:
(§1)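 Rat hemipituitaries incubated in vitro with each analogue, usually at two dose levels in a 2 × 2 (four-point) design against an LH-RH standard. Media sampled 6 h later and assayed for LH and FSH by radioimmunoassay. Potency expressed relative to the standard, with 95% confidence limits.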

The species entered for assay [2] is Rattus norvegicus. The experiment in a line: In vitro LH-release potency of compound was measured in rat hemipituitaries by taking LH-RH as standard. The format is functional. The method in brief: as §1

Square brackets hold non-standard residues; d marks the D form. Peptide text beside a SMILES is read from it. * marks the point of attachment. pGlu = O=C1CC[C@@H](C(=O)O)N1; X1 = O=C(NN*)C(F)(F)F; X5 = N/C(S)=N\N*; X2 = CC(=O)NN*; X3 = CN(N)*; X4 = O=CNN*

As to `CC(C)C[C@H](NC(=O)CNC(=O)[C@H](Cc1ccc(O)cc1)NC(=O)[C@H](CO)NC(=O)[C@H](Cc1c[nH]c2ccccc12)NC(=O)[C@H](Cc1cnc[nH]1)NC(=O)[C@@H]1CCC(=O)N1)C(=O)N[C@@H](CCCNC(=N)N)C(=O)N1CCC[C@H]1C(=O)NCC(N)=O` [GONADORELIN], the Potency in the assay filed under Rattus norvegicus [1] and in the assay filed under Rattus norvegicus [2] was 100 throughout.
Turning to `CC(C)C[C@H](NC(=O)CNC(=O)[C@H](Cc1ccc(O)cc1)NC(=O)[C@H](CO)NC(=O)[C@H](Cc1c[nH]c2ccccc12)NC(=O)[C@H](Cc1c[nH]cn1)NC(=O)[C@@H]1CCC(=O)N1)C(=O)N[C@@H](CCCN=C(N)N)C(=O)N1CCC[C@H]1C(=O)N(C)N` ([pGlu]HWSYGLRP-X3), the results for the Potency in the assay listed under Rattus norvegicus [1] and in the assay listed under Rattus norvegicus [2] were 11 and 17, respectively.
For `CC(C)C[C@H](NC(=O)CNC(=O)[C@H](Cc1ccc(O)cc1)NC(=O)[C@H](CO)NC(=O)[C@H](Cc1c[nH]c2ccccc12)NC(=O)[C@H](Cc1c[nH]cn1)NC(=O)[C@@H]1CCC(=O)N1)C(=O)N[C@@H](CCCN=C(N)N)C(=O)N1CCC[C@H]1C(=O)N/N=C(\N)S` ([pGlu]HWSYGLRP-X5) the same measures were 4.6 and 6.5.
For `CC(=O)NNC(=O)[C@@H]1CCCN1C(=O)[C@H](CCCN=C(N)N)NC(=O)[C@H](CC(C)C)NC(=O)CNC(=O)[C@H](Cc1ccc(O)cc1)NC(=O)[C@H](CO)NC(=O)[C@H](Cc1c[nH]c2ccccc12)NC(=O)[C@H](Cc1c[nH]cn1)NC(=O)[C@@H]1CCC(=O)N1` ([pGlu]HWSYGLRP-X2), the Potency is 0.6 in the assay filed under Rattus norvegicus [1] and 1.2 in the assay filed under Rattus norvegicus [2].
The corresponding values for `CC(C)C[C@H](NC(=O)CNC(=O)[C@H](Cc1ccc(O)cc1)NC(=O)[C@H](CO)NC(=O)[C@H](Cc1c[nH]c2ccccc12)NC(=O)[C@H](Cc1c[nH]cn1)NC(=O)[C@@H]1CCC(=O)N1)C(=O)N[C@@H](CCCN=C(N)N)C(=O)N1CCC[C@H]1C(=O)NNC(=O)C(F)(F)F` ([pGlu]HWSYGLRP-X1) are 0.9 and 1.
The corresponding values for `CC(C)C[C@H](NC(=O)CNC(=O)[C@H](Cc1ccc(O)cc1)NC(=O)[C@H](CO)NC(=O)[C@H](Cc1c[nH]c2ccccc12)NC(=O)[C@H](Cc1c[nH]cn1)NC(=O)[C@@H]1CCC(=O)N1)C(=O)N[C@@H](CCCN=C(N)N)C(=O)N1CCC[C@H]1C(=O)NNC=O` ([pGlu]HWSYGLRP-X4) are 10 and 15.3.

The values above are taken from ChEMBL document CHEMBL1121789, “Some analogues of luteinizing hormone-releasing hormone with substituents in position 10” (1981).
